According to ChEMBL document CHEMBL4513216, “Probing the Open Global Health Chemical Diversity Library for Multistage-Active Starting Points for Next-Generation Antimalarials” (ACS Infect Dis, 2020):

Experiment: Toxicity liver stage against HepG2, at 10uM
Format: cell-based
Parameters: test concentration 10 uM, cell line HepG2-A16-CD81EGFP
Details: human, HepG2-A16-CD81EGFP cells; read-out: INHIBITION
In short: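 Uninfected HepG2-A16-CD81EGFP cells, 3 × 10^3 per well, 1536-well, plated on prespotted compound at 10 μM final, parasite-free screening media added to match infected plates; puromycin 10 μM positive, DMSO 0.5% negative; run in parallel with 48 h PbLuc assay at 37 °C, 5% CO2; viability by CellTiter-Glo luminescence, normalized to controls.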

Row | SMILES | cytotoxicity at 10 µM [%]
1 | CCOC(=O)c1cnn(-c2cc(Oc3cccc(C)c3)ncn2)c1N | 16.9
2 | CCOc1ccc(C(=O)Nc2c(C)nc3ccc(Cl)cn3c2=O)cc1 | -4.31
3 | Cc1cnc2c(c1NCc1ccc(F)cc1)c(=O)n(C)c(=O)n2C | -7.36
4 | CCN(C)C(=O)c1ccnn1-c1ccc2ccccn12 | 6.71
5 | O=C(C1CC1)N1CCC2(CC1)CNCCO2 | -2.82
6 | CNC(=O)C1CC2(CCN(C(=O)c3csnn3)CC2)c2ccccc21 (stereo unspecified) | -154
7 | COCCNC(=O)c1sccc1N(C)S(=O)(=O)c1ccc(Cl)cc1 | 6.33
8 | Cc1ccccc1COCCOCn1c(C)cc(=O)[nH]c1=O | 2.56
9 | CCn1ncc(Cn2cc(Cl)c(N)n2)c1C | -8.55
10 | CC(C)c1cc(C(=O)NCCN2CCOCC2)nc(N2CCCC2)n1 | 8.82
11 | c1ccc(N2CCN(Cc3cnc(C4CCCCO4)nc3)CC2)nc1 (stereo unspecified) | -3
12 | Cc1cccc(CN2CCCC2c2cccc(CCC(=O)O)n2)c1 (stereo unspecified) | -12.6
13 | Cc1cncc(CN2C[C@@H](O)[C@H](Oc3ccccc3)C2)c1 | 0.442
14 | O=C(C1CCCC1)N1CCC(c2n[nH]c3nccnc23)CC1 | 0.165
15 | CC(=O)N1CCCC1c1cc(N2CCN(CC(C)(C)C)CC2)cc(C)n1 (stereo unspecified) | -6.41
16 | Cc1ccc(-c2nc(CC(=O)N3CCCC(NC(=O)C(C)C)C3)cs2)o1 (stereo unspecified) | -50.5
17 | Cc1noc(C2CCCN(C(=O)c3cc(Cl)c(Cl)n3C)C2)n1 (stereo unspecified) | 13.6
18 | CCOc1nnc(CN2CCN(CCOC)C(C)C2)s1 (stereo unspecified) | -11.1
19 | O=C(c1cc(C2CC2)nc2onc(-c3ccccc3)c12)N1CCOCC1 | -40.5
20 | COc1c(NS(=O)(=O)c2ccc(C)c(C)c2)c(C)nn1C | 3.73
21 | CCc1noc(CS(=O)(=O)C(C)c2nc(C3CC3)no2)n1 (stereo unspecified) | 11.3

Row | SMILES | cytotoxicity at 10 µM [%]
22 | CCN(C(=O)CN1CCn2c(nnc2C2CC2)C1)C1=CCCCC1 | 10
23 | O=C(NCc1cccnc1-n1cncn1)c1ccncc1 | 5.91
24 | Cc1cccc2nc(CNC(=O)N3CCC(OCC4CC4)CC3)cn12 | -2.02
25 | CCC(C)NC(=O)c1nnn(-c2cccc3c2CCN(C)C3)c1C (stereo unspecified) | -6.39
26 | CCOc1cc(C(=O)N(C)C)ccc1NC(=O)C(C)c1ccsc1 (stereo unspecified) | 5.61
27 | O=C(CCN1C(=O)CCC1=O)Nc1ccc(Oc2ccc(Cl)cc2)nc1 | -23.5
28 | Cc1nc(SC2CCN(c3sccc3C#N)C2=O)oc1C (stereo unspecified) | -4.92
29 | Cc1occc1C(=O)N(CCN(C)C)Cc1ccccn1 | 7.65
30 | CCCNC(=O)C1CCN(CC(O)c2ccc(C(F)(F)F)cc2)CC1 (stereo unspecified) | 2.68
31 | COc1ccccc1C(C)N1CCN(S(C)(=O)=O)CC1 (stereo unspecified) | 9.62
32 | O=C(CNc1cccc(S(=O)(=O)C(F)F)c1)NCc1ccco1 | -40.5
33 | CCN(CC(=O)N(C)C)S(=O)(=O)c1cnc2c(c1)c(C)nn2C | 2.59
34 | Cc1cn2c(n1)C(CNCc1ccc(C)s1)CCC2 (stereo unspecified) | -26.3
35 | Cc1ccc2cc(C(=O)N3CCC(O)(C(F)(F)F)CC3)ccc2n1 | -54.7
36 | O=C(NC1CC1)c1cc2c(s1)CCN2C(=O)C1CC1 | 6.17
37 | O=C1[C@H]2CN(c3cnccn3)C[C@H]2CN1CC1CC1 | -108
38 | CCC(=O)N1CCC2(CC1)CC(CC(=O)N(C)C)c1ccc(F)cc12 (stereo unspecified) | -101
39 | O=C(c1cccs1)N1CCC2(C1)c1ccccc1S(=O)(=O)N2CC1CC1 (stereo unspecified) | -4.27
40 | c1cncc(-c2nc(C3CC3)ncc2-c2ccnc(N3CCCC3)n2)c1 | -2.5
41 | CC(C)CC(=O)N1CC(=O)c2sc(Nc3ccc(F)cc3)nc2C1 | -2.28
42 | CSc1nnc(CC2CCN(C(=O)CCc3cccnc3)CC2)n1C | -43.5

Row | SMILES | cytotoxicity at 10 µM [%]
43 | CC(Cn1cncn1)NCc1csc2c1CCCC2 (stereo unspecified) | -1.53
44 | CCc1ncc2c(n1)CN(C(=O)CC(C)NC(C)=O)C2 (stereo unspecified) | 3.6
45 | CCC(Nc1nc(CCN)nc2ccccc12)c1cccs1 (stereo unspecified) | -3.09
46 | CCCc1cc(CN(C)C2CSCCSC2)n[nH]1 | 0.786
47 | O=C(O)CCc1cc2n(n1)CCCN(C(=O)c1ccc(Cl)s1)C2 | -6.06
48 | COc1cc(CN2CCC3(CC2)[C@H](O)C[C@@H]3OCCO)ccc1F | -12.2
49 | Cc1nccn1CCC1CCCCN1Cc1ccc2c(c1)OCCO2 (stereo unspecified) | -7.63
50 | CCc1cc(-c2ccnc3c2ccn3C)nc(N2CCOCC2)n1 | -7.09
51 | COCC(=O)N(Cc1cccc(C)c1)Cc1ccccc1OC | -51.4
52 | COc1ccccc1N1CCN(C(=O)CSCC2CC2)C(C)C1 (stereo unspecified) | 4.06
53 | O=C(CCc1ccccn1)NC1CCCN(C2Cc3ccccc3C2)C1 (stereo unspecified) | 1.96
54 | CN(C)[C@H]1CCCCN(C(=O)COCc2nc3cc(F)ccc3[nH]2)C1 | 0.185
55 | COCC1(CNC(=O)Nc2cc(F)ccc2OC)CCCC1 | 5.17
56 | CNC(=O)[C@@H]1C[C@@H](NC(=O)Cc2nonc2C)CN1Cc1sccc1C | -4.42
57 | CCc1cc(NC2CCN(CC(N)=O)CC2)nc(N2CCCCC2)n1 | -4.75
58 | CN1CCN(c2cnn(Cc3ccc(S(C)(=O)=O)cc3)c(=O)c2)CC1 | -10.4
59 | COc1ccc(-c2n[nH]cc2CN(C)Cc2nccn2C)c(F)c1 | -2.77
60 | O=C1CCCN1CCN1CC[C@@]2(O)CCN(c3ncccn3)C[C@H]2C1 | -2.61
61 | COC(=O)c1cc(CN2CCN(c3nc(C)cnc3C)CC2)ccc1O | 0.171
62 | COCC1(C(=O)N[C@H]2CN(c3ccnc(C)c3)C[C@@H]2C2CC2)CCC1 | -160
63 | CCC[C@@H]1CN(C(=O)c2cnc3ccccc3c2)C[C@H]1NS(C)(=O)=O | -11.1

Row | SMILES | cytotoxicity at 10 µM [%]
64 | CN1CCCC(c2cccc(Cc3ccccc3Cl)n2)C1 (stereo unspecified) | 1.03
65 | O=C(c1cnco1)N1CCCC(Cc2cccc3ncccc23)C1 (stereo unspecified) | 2.16
66 | CC(NC(=O)NCc1cc[nH]n1)c1ccc2c(c1)CCC(=O)N2 (stereo unspecified) | -9.37
67 | CCc1nc(C2CCCN2CCCS(=O)(=O)c2ccccc2)no1 (stereo unspecified) | -6.15
68 | Cc1ccc(-c2nc(CN3CCCC3Cn3cc(C)cn3)no2)cc1 (stereo unspecified) | 4.07
69 | CC(C)Oc1ccccc1CNC(=O)N1CCC(n2cncn2)CC1 | 2.38
70 | CCOC(=O)N1CCN(c2nc(NCCCO)c3ccccc3n2)CC1 | -9.21
71 | CCCc1nnsc1C(=O)N1CCN(CC(C)O)CC1 (stereo unspecified) | -5.3
72 | CC1CCN(CCCNS(=O)(=O)c2cc(F)cc(F)c2)CC1 | 11.3
73 | CCOCC1CN(C(=O)c2cnoc2C)Cc2cn(C)nc21 (stereo unspecified) | 12.9
74 | CN1CCN(c2ccc3ccc(C(=O)N4CCCO4)cn23)CC1 | 13.4
75 | O=C(c1ccncc1F)N1Cc2nc(CN3CCCCC3)oc2C1 | -105
76 | COCCN1CCc2cc(C(=O)NCC3CC3)c(NC(C)C)nc2CC1 | 73.6
77 | N#Cc1cccc(N2CCCC3(CNCCO3)C2)n1 (stereo unspecified) | 13.7
78 | COC[C@@]12CCO[C@@H]1CCN(Cc1ccccc1OC)C2 | -110
79 | Cc1cccc(CN2CC[C@H]3[C@H]2CCN3Cc2cnn(C)c2)n1 | 8.67
80 | O=C(NC1CCC1)[C@H]1C[C@H]2CN(S(=O)(=O)c3ccccc3)C[C@@H]1O2 | -9.02
81 | O=C(CN1C[C@@H]2CC[C@H]1CN(Cc1ccccn1)C2)NCc1cccs1 | -24.2
